Measurements taken from ChEMBL document CHEMBL4033712, “Synthesis and biological evaluation of new C-12(α/β)-(N-) sulfamoyl-phenylamino-14-deoxy-andrographolide derivatives as potent anti-cancer agents” (Bioorg Med Chem Lett, 2017).

Assays:
Format in all cases: functional
CCRF-CEM = experiment: Growth inhibition of human CCRF-CEM cells incubated for 48 hrs by sulforhodamine B assay
How it was run: (§1)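 NCI-60 five-dose screen at 0.01, 0.1, 1, 10 and 100 µM, 48 h incubation, sulforhodamine B end point. GI50 (50% decrease in net growth), TGI (total growth inhibition) and LC50 (net 50% loss of initial cells) taken from log concentration versus % growth inhibition curves.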

K562 = experiment: Growth inhibition of human K562 cells incubated for 48 hrs by sulforhodamine B assay; settings: K562, 48 h; how it was run: as §1
SR = experiment: Growth inhibition of human SR cells incubated for 48 hrs by sulforhodamine B assay
How it was run: (§2)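 NCI 60 human tumour cell line panel, five-dose study at 0.01, 0.1, 1, 10 and 100 µM, 48 h incubation. Sulforhodamine B protein-binding dye end point. GI50 (50% decrease in net cell growth), TGI (total growth inhibition) and LC50 (net 50% loss of initial cells) read from log concentration versus % growth inhibition curves.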

HOP-62 = experiment: Growth inhibition of human HOP62 cells incubated for 48 hrs by sulforhodamine B assay; settings: HOP-62, 48 h; how it was run: as §1
HOP-92 [1] = experiment: Growth inhibition of human HOP92 cells incubated for 48 hrs by sulforhodamine B assay; settings: HOP-92, 48 h; how it was run: as §1
NCI-H226 = experiment: Growth inhibition of human NCI-H226 cells incubated for 48 hrs by sulforhodamine B assay; settings: NCI-H226, 48 h; how it was run: as §1
NCI-H460 = experiment: Growth inhibition of human NCI-H460 cells incubated for 48 hrs by sulforhodamine B assay; settings: NCI-H460, 48 h; how it was run: as §1
COLO 205 = experiment: Growth inhibition of human COLO205 cells incubated for 48 hrs by sulforhodamine B assay; settings: COLO 205, 48 h; how it was run: as §1
HCT-116 = experiment: Growth inhibition of human HCT116 cells incubated for 48 hrs by sulforhodamine B assay; settings: HCT-116, 48 h; how it was run: as §1
KM12 = experiment: Growth inhibition of human KM12 cells incubated for 48 hrs by sulforhodamine B assay; settings: KM12, 48 h; how it was run: as §1
SW-620 = experiment: Growth inhibition of human SW620 cells incubated for 48 hrs by sulforhodamine B assay; settings: SW-620, 48 h; how it was run: as §2
SF-268 = experiment: Growth inhibition of human SF268 cells incubated for 48 hrs by sulforhodamine B assay; settings: SF-268, 48 h; how it was run: as §2
SF-295 = experiment: Growth inhibition of human SF295 cells incubated for 48 hrs by sulforhodamine B assay; settings: SF-295, 48 h; how it was run: as §2
SNB-75 = experiment: Growth inhibition of human SNB75 cells incubated for 48 hrs by sulforhodamine B assay; settings: SNB-75, 48 h; how it was run: as §2
U-251 = experiment: Growth inhibition of human U251 cells incubated for 48 hrs by sulforhodamine B assay; settings: U-251, 48 h; how it was run: as §2
MDA-MB-435 = experiment: Growth inhibition of human MDA-MB-435 cells incubated for 48 hrs by sulforhodamine B assay; settings: MDA-MB-435, 48 h; how it was run: as §1
SK-MEL-2 = experiment: Growth inhibition of human SK-MEL-2 cells incubated for 48 hrs by sulforhodamine B assay; settings: SK-MEL-2, 48 h; how it was run: as §2
SK-MEL-5 = experiment: Growth inhibition of human SK-MEL-5 cells incubated for 48 hrs by sulforhodamine B assay; settings: SK-MEL-5, 48 h; how it was run: as §2
UACC-257 = experiment: Growth inhibition of human UACC257 cells incubated for 48 hrs by sulforhodamine B assay; settings: UACC-257, 48 h; how it was run: as §2
ACHN = experiment: Growth inhibition of human ACHN cells incubated for 48 hrs by sulforhodamine B assay; how it was run: as §1
CAKI-1 = experiment: Growth inhibition of human Caki1 cells incubated for 48 hrs by sulforhodamine B assay; settings: CAKI-1, 48 h; how it was run: as §1
RXF 393 = experiment: Growth inhibition of human RXF393 cells incubated for 48 hrs by sulforhodamine B assay; settings: RXF 393, 48 h; how it was run: as §2
TK-10 = experiment: Growth inhibition of human TK10 cells incubated for 48 hrs by sulforhodamine B assay; settings: TK-10, 48 h; how it was run: as §2
PC-3 = experiment: Growth inhibition of human PC3 cells incubated for 48 hrs by sulforhodamine B assay; settings: PC-3, 48 h; how it was run: as §1
Hs-578T = experiment: Growth inhibition of human Hs 578T cells incubated for 48 hrs by sulforhodamine B assay; how it was run: as §1
BT-549 = experiment: Growth inhibition of human BT549 cells incubated for 48 hrs by sulforhodamine B assay; settings: BT-549, 48 h; how it was run: as §1
T47D = experiment: Growth inhibition of human T47D cells incubated for 48 hrs by sulforhodamine B assay; how it was run: as §2
HOP-92 [2] = experiment: Anticancer activity against human HOP92 cells assessed as cell growth at 10 uM after 48 hrs by sulforhodamine B assay relative to control; settings: HOP-92, 48 h, read-out: Activity
How it was run: (§3)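 Single-dose NCI-60 panel screen: compound added at 10 µM and the culture incubated 48 h. The end point was read by protein staining with sulforhodamine B. The value is percent growth of treated cells relative to untreated control cells, reported as a mean graph across the panel.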

SF-539 = experiment: Anticancer activity against human SF539 cells assessed as cell growth at 10 uM after 48 hrs by sulforhodamine B assay relative to control; settings: SF-539, 48 h, read-out: Activity; how it was run: as §3
[3] = read-out: LC50 (the source's name)

C=C1CC[C@@H]2[C@](C)(COC(C)=O)[C@H](OC(C)=O)CC[C@@]2(C)[C@H]1CC(Nc1ccc(S(=O)(=O)Nc2nccs2)cc1)C1=CCOC1=O (stereo partly drawn)
GI50 (CCRF-CEM): 2280 nM | TGI (CCRF-CEM): 6.76 µM | CC50 (CCRF-CEM; [3]): > 100 µM | GI50 (K562): 3.6 µM | TGI (K562): 29 µM | CC50 (K562; [3]): > 100 µM | GI50 (SR): 1330 nM | TGI (SR): > 100 µM | CC50 (SR; [3]): > 100 µM | GI50 (HOP-62): 13.8 µM | TGI (HOP-62): 27.5 µM | CC50 (HOP-62; [3]): 54.7 µM | GI50 (HOP-92 [1]): 12.4 µM | TGI (HOP-92 [1]): 25.3 µM | CC50 (HOP-92 [1]; [3]): 52 µM | GI50 (NCI-H226): 2360 nM | TGI (NCI-H226): 5.37 µM | CC50 (NCI-H226; [3]): > 100 µM | GI50 (NCI-H460): 10.7 µM | TGI (NCI-H460): 25.3 µM | CC50 (NCI-H460; [3]): 59.9 µM | GI50 (COLO 205): 3.14 µM | TGI (COLO 205): 10.5 µM | CC50 (COLO 205; [3]): 48.9 µM | GI50 (HCT-116): 1750 nM | TGI (HCT-116): 3.75 µM | CC50 (HCT-116; [3]): 8 µM | GI50 (KM12): 7.57 µM | TGI (KM12): 21.7 µM | CC50 (KM12; [3]): 53.3 µM | GI50 (SW-620): 1850 nM | TGI (SW-620): 3.98 µM | CC50 (SW-620; [3]): 8.55 µM | GI50 (SF-268): 11.3 µM | TGI (SF-268): 25.9 µM | CC50 (SF-268; [3]): 59.1 µM | GI50 (SF-295): 13.8 µM | TGI (SF-295): 27.2 µM | CC50 (SF-295; [3]): 53.8 µM | GI50 (SNB-75): 2830 nM | TGI (SNB-75): 15.6 µM | CC50 (SNB-75; [3]): 39.5 µM | GI50 (U-251): 1860 nM | TGI (U-251): 3.5 µM | CC50 (U-251; [3]): 6.57 µM | GI50 (MDA-MB-435): 3.29 µM | TGI (MDA-MB-435): 12.7 µM | CC50 (MDA-MB-435; [3]): 38 µM | GI50 (SK-MEL-2): 10.6 µM | TGI (SK-MEL-2): 24.3 µM | CC50 (SK-MEL-2; [3]): 56.1 µM | GI50 (SK-MEL-5): 4.79 µM | TGI (SK-MEL-5): 17.1 µM | CC50 (SK-MEL-5; [3]): 41.3 µM | GI50 (UACC-257): 2550 nM | TGI (UACC-257): 5.61 µM | CC50 (UACC-257; [3]): 17.2 µM | GI50 (ACHN): 5.99 µM | TGI (ACHN): 18.9 µM | CC50 (ACHN; [3]): 45 µM | GI50 (CAKI-1): 3.8 µM | TGI (CAKI-1): 14.2 µM | CC50 (CAKI-1; [3]): 37.7 µM | GI50 (RXF 393): 2360 nM | TGI (RXF 393): 4.74 µM | CC50 (RXF 393; [3]): 9.53 µM | GI50 (TK-10): 9.45 µM | TGI (TK-10): 21.2 µM | CC50 (TK-10; [3]): 46.1 µM | GI50 (PC-3): 7.74 µM | TGI (PC-3): 21.5 µM | CC50 (PC-3; [3]): 52.2 µM | GI50 (Hs-578T): 10.8 µM | LC50 (Hs-578T): > 100 µM | TGI (Hs-578T): 60.4 µM | GI50 (BT-549): 2430 nM | TGI (BT-549): 6.5 µM | CC50 (BT-549; [3]): 23.1 µM | GI50 (T47D): 3.39 µM | TGI (T47D): 20.8 µM | CC50 (T47D; [3]): > 100 µM | growth at 10 µM (HOP-92 [2]): 54% | growth at 10 µM (SF-539): -67.1%
